pIC50: −log10 of the molar value. In brackets after ≈: the same amount, converted by molar mass. Activity calls are given as the source filed them. No cut-off for these calls is given here.
Test system: P388
Assay: Effective dose against 50% reduction in Murine leukemia (P-388) cell number after 3-day incubation
Assay type: functional
Details: Mus musculus, P388, 72 h; read-out: ED50 (the source's name)

Compound | EC50 [µg/mL]
O=c1cc(-c2ccccc2)sc2cc(O)c(O)cc12 | 4.51 (≈ 16.7 µM)
O=c1cc(-c2ccccc2)[s+]([O-])c2ccccc12 (centres undefined) | 1.18 (≈ 4.64 µM)
COc1cccc(-c2cc(=O)c3cc(OC)c(OC)cc3s2)c1 | 0.61 (≈ 1.86 µM)
Nc1cccc2c(=O)cc(-c3ccccc3)sc12 | 7.46 (≈ 29.4 µM)
CC(=O)Oc1cc2sc(-c3ccccc3)cc(=O)c2cc1OC(C)=O | 4.83 (≈ 13.6 µM)

Test system: KB
Assay: Effective dose against 50% reduction in Human epidermoid carcinoma of the nasopharynx (KB) cell number after 3-day incubation
Assay type: functional
Details: 72 h, read-out: ED50 (the source's name)

Compound | EC50 [µg/mL]
O=c1cc(-c2ccccc2)sc2cc(O)c(O)cc12 | 5.5 (≈ 20.3 µM)
O=c1cc(-c2ccccc2)[s+]([O-])c2ccccc12 (centres undefined) | 5.5 (≈ 21.6 µM)
COc1cccc(-c2cc(=O)c3cc(OC)c(OC)cc3s2)c1 | 5.5 (≈ 16.7 µM)
CC(=O)Oc1cc2sc(-c3ccccc3)cc(=O)c2cc1OC(C)=O | 5.5 (≈ 15.5 µM)

Test system: not listed separately
Assay: Therapeutic index valued has been determined in H9 cells
Assay type: cell-based
Details: human, read-out: Therapeutic index

Compound | selectivity ratio
Oc1cc(-c2ccccc2)nc2c(S)cccc12 | 2.9
O=c1cc(-c2ccccc2)sc2cc(O)c(O)cc12 | 2.3
Nc1cccc2c(=O)cc(-c3ccccc3)sc12 | 3.8
CC(=O)Oc1cc2sc(-c3ccccc3)cc(=O)c2cc1OC(C)=O | 4.6
Nc1ccc2sc(-c3ccccc3)cc(=O)c2c1 | 1.1

Test system: H9
Assay: Inhibitory activity against growth of uninfected H9 lymphocytes
Assay type: functional, cell-based
Details: Homo sapiens
In short: (§1)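 Uninfected H9 cultures exposed to compound diluted in medium for 4 days at 37 °C. Cell density counted in a Coulter counter; IC₅₀ determined.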

Compound | IC50 [µg/mL]
Oc1cc(-c2ccccc2)nc2c(S)cccc12 | 35 (≈ 138 µM)
O=c1cc(-c2ccccc2)sc2cc(O)c(O)cc12 | 1.8 (≈ 6.66 µM)
Nc1cccc2c(=O)cc(-c3ccccc3)sc12 | 15 (≈ 59.2 µM)
CC(=O)Oc1cc2sc(-c3ccccc3)cc(=O)c2cc1OC(C)=O | 3 (≈ 8.47 µM)
Nc1ccc2sc(-c3ccccc3)cc(=O)c2c1 | 7.5 (≈ 29.6 µM)

Test system: H9
Assay: Effective dose required to inhibit virus replication growth by 50%
Assay type: functional
Details: Homo sapiens, H9, read-out: ED50

Compound | EC50 [µM]
Cc1cn([C@H]2C[C@H](N=[N+]=[N-])[C@@H](CO)O2)c(=O)[nH]c1=O [ZIDOVUDINE] | 0.04

Test system: Medulloblastoma tumour cell line
Assay: Effective dose against medulloblastoma tumor cell lines
Assay type: functional
Details: read-out: ED50 (the source's name)

Compound | EC50 [µg/mL]
COc1cc(-c2oc3c(OC)c(OC)c(OC)c(O)c3c(=O)c2OC)ccc1O | 0.99 (≈ 2.45 µM)

Target: T1, DNA topoisomerase II (Homo sapiens) (UniProt P11388+Q02880)
Assay: Inhibitory activity against DNA topoisomerase II at dose 100 uM
Assay type: protein assay
Details: not given
In short: (§2)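 Topo II activity read as ATP-dependent unknotting of P4 DNA. Test compound at 100 µM; % inhibition is relative to enzyme and DNA control reactions. VP-16 served as the reference inhibitor.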

Compound | inhibition [%]
COc1cccc(-c2cc(O)c3cc(N4CCCC4)ccc3n2)c1 | 0
O=c1cc(-c2ccccc2)sc2cc(O)c(O)cc12 | 0

Test system: RPMI
Assay: Effective dose against 50% reduction in Human melanoma (RPMI)cell number after 3-day incubation
Assay type: functional
Details: 72 h, read-out: ED50 (the source's name)

Compound | EC50 [µg/mL]
O=c1cc(-c2ccccc2)sc2cc(O)c(O)cc12 | 3.92 (≈ 14.5 µM)
O=c1cc(-c2ccccc2)[s+]([O-])c2ccccc12 (centres undefined) | 5.5 (≈ 21.6 µM)
COc1cccc(-c2cc(=O)c3cc(OC)c(OC)cc3s2)c1 | 5.5 (≈ 16.7 µM)
Nc1cccc2c(=O)cc(-c3ccccc3)sc12 | 5.5 (≈ 21.7 µM)
CC(=O)Oc1cc2sc(-c3ccccc3)cc(=O)c2cc1OC(C)=O | 5.5 (≈ 15.5 µM)

Target: T2, DNA topoisomerase 1 (Homo sapiens) (UniProt P11387)
T2 sequence (whole entry): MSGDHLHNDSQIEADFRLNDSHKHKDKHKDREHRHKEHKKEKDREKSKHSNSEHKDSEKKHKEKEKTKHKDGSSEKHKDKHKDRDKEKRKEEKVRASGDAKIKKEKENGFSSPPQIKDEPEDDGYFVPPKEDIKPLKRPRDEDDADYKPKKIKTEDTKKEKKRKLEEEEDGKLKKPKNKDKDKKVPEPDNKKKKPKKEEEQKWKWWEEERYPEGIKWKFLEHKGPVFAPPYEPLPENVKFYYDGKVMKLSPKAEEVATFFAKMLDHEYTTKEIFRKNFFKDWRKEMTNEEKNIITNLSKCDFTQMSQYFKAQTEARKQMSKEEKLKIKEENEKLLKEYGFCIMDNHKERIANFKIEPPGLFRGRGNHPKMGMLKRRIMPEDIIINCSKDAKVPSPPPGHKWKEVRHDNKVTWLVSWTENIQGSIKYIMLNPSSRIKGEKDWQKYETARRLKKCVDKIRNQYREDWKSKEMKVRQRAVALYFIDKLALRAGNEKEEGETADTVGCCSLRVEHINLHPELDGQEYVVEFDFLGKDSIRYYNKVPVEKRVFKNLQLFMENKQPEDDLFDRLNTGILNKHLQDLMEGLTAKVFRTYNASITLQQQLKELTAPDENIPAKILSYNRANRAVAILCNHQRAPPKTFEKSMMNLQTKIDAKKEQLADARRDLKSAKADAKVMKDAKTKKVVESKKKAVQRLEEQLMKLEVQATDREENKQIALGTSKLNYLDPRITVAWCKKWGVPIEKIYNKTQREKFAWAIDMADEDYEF
Assay: Inhibitory activity against human DNA topoisomerase I at dose 100 uM
Details: not given
In short: (§3)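 Topo I activity read as ATP-independent relaxation of supercoiled plasmid DNA. Test compound at 100 µM; % inhibition is relative to enzyme and DNA control reactions. Camptothecin served as the positive inhibitor control.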

Compound | inhibition [%]
CC(=O)Oc1cc2sc(-c3ccccc3)cc(=O)c2cc1OC(C)=O | 0

Target: T2, DNA topoisomerase 1 (Homo sapiens)
Assay: Inhibitory activity against DNA topoisomerase I at dose 100 uM
Details: not given
In short: as §3

Compound | inhibition [%]
O=c1cc(-c2ccccc2)sc2cc(O)c(O)cc12 | 100

Test system: A549
Assay: Effective dose against 50% reduction in Human lung carcinoma (A-549) cell number after 3-day incubation.
Assay type: functional, cell-based
Details: not given

Compound | ED50
O=c1cc(-c2ccccc2)sc2cc(O)c(O)cc12 | inactive
O=c1cc(-c2ccccc2)[s+]([O-])c2ccccc12 (centres undefined) | inactive
COc1cccc(-c2cc(=O)c3cc(OC)c(OC)cc3s2)c1 | inactive
Nc1cccc2c(=O)cc(-c3ccccc3)sc12 | inactive
CC(=O)Oc1cc2sc(-c3ccccc3)cc(=O)c2cc1OC(C)=O | inactive

Target: Tubulin alpha chain (Sus scrofa, UniProt P02550)
Assay: Inhibitory activity of the compound against tubulin polymerization
Assay type: functional
Details: not given

Tubulin alpha chain, sequence (P02550 whole entry, looked up): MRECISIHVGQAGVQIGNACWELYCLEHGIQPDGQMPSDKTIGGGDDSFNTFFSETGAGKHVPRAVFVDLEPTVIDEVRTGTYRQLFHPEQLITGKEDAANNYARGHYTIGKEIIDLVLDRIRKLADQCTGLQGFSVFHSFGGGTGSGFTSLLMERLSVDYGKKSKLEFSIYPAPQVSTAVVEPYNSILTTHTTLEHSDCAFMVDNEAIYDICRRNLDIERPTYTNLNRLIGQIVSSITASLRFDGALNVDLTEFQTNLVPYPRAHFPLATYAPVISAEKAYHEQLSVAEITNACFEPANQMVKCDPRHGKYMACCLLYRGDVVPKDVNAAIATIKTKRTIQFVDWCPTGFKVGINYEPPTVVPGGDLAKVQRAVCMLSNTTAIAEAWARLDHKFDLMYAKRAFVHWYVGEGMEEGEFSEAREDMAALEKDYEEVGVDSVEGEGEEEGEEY

Compound | pIC50
COc1ccc(-c2oc3c(OC)c(OC)c(OC)c(O)c3c(=O)c2OC)cc1O | 6.08

Target: T1, DNA topoisomerase II (Homo sapiens)
Assay: Inhibitory activity against Human DNA topoisomerase II at dose 100 uM
Assay type: protein assay
Details: not given
In short: as §2

Compound | inhibition [%]
O=c1cc(-c2ccccc2)[s+]([O-])c2ccccc12 (centres undefined) | 0

Target: T2, DNA topoisomerase 1 (Homo sapiens)
Assay: Inhibitory activity against Human DNA topoisomerase I at dose 100 uM
Details: not given
In short: as §3

Compound | inhibition [%]
O=c1cc(-c2ccccc2)[s+]([O-])c2ccccc12 (centres undefined) | 100

Test system: H9
Assay: Inhibitory concentration required to inhibit uninfected growth of H9 lymphocytes by 50%
Assay type: functional, cell-based
Details: Homo sapiens
In short: as §1

Compound | IC50 [µM]
Cc1cn([C@H]2C[C@H](N=[N+]=[N-])[C@@H](CO)O2)c(=O)[nH]c1=O [ZIDOVUDINE] | 2000

Test system: TE-671
Assay: Effective dose against 50% reduction in Human CNS tumor (TE671) cell number after 3-day incubation; - indicates inactive
Assay type: functional, cell-based
Details: not given

Compound | ED50
COc1cccc(-c2cc(=O)c3cc(OC)c(OC)cc3s2)c1 | inactive
Nc1cccc2c(=O)cc(-c3ccccc3)sc12 | inactive

Test system: KB
Assay: Cellular protein-linked DNA breaks in KB oral carcinoma cell culture treated in triplicate at 50 uM for 1 hr
Assay type: functional, Homo sapiens
Details: not given
In short: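 Read-out is potassium-SDS precipitable cpm in treated KB cultures, expressed as fold.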

Compound | Activity
O=c1cc(-c2ccccc2)sc2cc(O)c(O)cc12 | 1
O=c1cc(-c2ccccc2)[s+]([O-])c2ccccc12 (centres undefined) | 1
CC(=O)Oc1cc2sc(-c3ccccc3)cc(=O)c2cc1OC(C)=O | 1

Test system: HCT-8
Assay: Effective dose against 50% reduction in Human ileocecal carcinoma (HCT-8) cell number after 3-day incubation.
Assay type: functional, cell-based
Details: not given

Compound | ED50
Nc1cccc2c(=O)cc(-c3ccccc3)sc12 | inactive
CC(=O)Oc1cc2sc(-c3ccccc3)cc(=O)c2cc1OC(C)=O | inactive

Test system: KB
Assay: Effective dose against 50% reduction in Human epidermoid carcinoma of the nasopharynx (KB) cell number after 3-day incubation; - indicates inactive
Assay type: functional, cell-based
Details: not given

Compound | ED50
Nc1cccc2c(=O)cc(-c3ccccc3)sc12 | inactive

Target: T1, DNA topoisomerase II (Homo sapiens)
Assay: Inhibitory activity against human DNA topoisomerase II at dose 100 uM
Assay type: protein assay
Details: not given
In short: as §2

Compound | inhibition [%]
CC(=O)Oc1cc2sc(-c3ccccc3)cc(=O)c2cc1OC(C)=O | 100

Test system: H9
Assay: Effective dose against growth of HIV infected H9 lymphocytes
Assay type: functional
Details: Homo sapiens, read-out: ED50 (the source's name)

Compound | EC50 [µg/mL]
Oc1cc(-c2ccccc2)nc2c(S)cccc12 | 12 (≈ 47.4 µM)
O=c1cc(-c2ccccc2)sc2cc(O)c(O)cc12 | 0.8 (≈ 2.96 µM)
Nc1cccc2c(=O)cc(-c3ccccc3)sc12 | 4 (≈ 15.8 µM)
CC(=O)Oc1cc2sc(-c3ccccc3)cc(=O)c2cc1OC(C)=O | 0.65 (≈ 1.83 µM)
Nc1ccc2sc(-c3ccccc3)cc(=O)c2c1 | 7 (≈ 27.6 µM)

Test system: TE-671
Assay: Effective dose against 50% reduction in Human CNS tumor (TE671) cell number after 3-day incubation
Assay type: functional
Details: TE-671, 72 h, read-out: ED50 (the source's name)

Compound | EC50 [µg/mL]
O=c1cc(-c2ccccc2)sc2cc(O)c(O)cc12 | 5.5 (≈ 20.3 µM)
O=c1cc(-c2ccccc2)[s+]([O-])c2ccccc12 (centres undefined) | 3.66 (≈ 14.4 µM)
CC(=O)Oc1cc2sc(-c3ccccc3)cc(=O)c2cc1OC(C)=O | 4.58 (≈ 12.9 µM)

Test system: HCT-8
Assay: Effective dose against 50% reduction in Human ileocecal carcinoma (HCT-8) cell number after 3-day incubation
Assay type: functional
Details: HCT-8, 72 h, read-out: ED50 (the source's name)

Compound | EC50 [µg/mL]
O=c1cc(-c2ccccc2)sc2cc(O)c(O)cc12 | 1.45 (≈ 5.36 µM)
O=c1cc(-c2ccccc2)[s+]([O-])c2ccccc12 (centres undefined) | 5.79 (≈ 22.8 µM)
COc1cccc(-c2cc(=O)c3cc(OC)c(OC)cc3s2)c1 | 6.35 (≈ 19.3 µM)
